Assay results taken from paper PMC9097774 (International Journal of Oncology, 2022).

Experiments:
[1] = cited from earlier work
[2] = test system: GLUT2 expression in HepG2 and Huh7 cells; assay: Western blotting of GLUT2; format: cell-based, human; conditions: Fig. S1
HepG2 cells = assay: Glycolytic activity; format: cell-based, human; conditions: cell culture supernatant; Fig. S1
Summary of the method: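 Glucose remaining and lactate released into the cell culture supernatant were measured with a blood gas analyser.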

[3] = test system: p53 phosphorylation in HepG2 and Huh7 cells; assay: Western blotting of p53 and phosphorylated p53; format: cell-based, human; conditions: 24 h; BB 0.6 and 1.2 µM; Vs 4.0 µM
Summary of the method: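 HepG2 and Huh7 cells were treated 24 h in RPMI with test compound (0.6 or 1.2 µM) or reference HDAC inhibitor (4.0 µM). Whole-cell extracts were made in SDS/deoxycholate/NP-40 buffer with protease inhibitors. Samples of 30 µg protein were run on 7.5% or 12% SDS-PAGE and blotted to PVDF. Blots were milk-blocked, given primary antibody overnight at 4°C, then HRP secondary (1:10,000) for 1 h. Tubulin served as loading control.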

HDAC1 = HDAC1 (Homo sapiens, UniProt Q13547); assay: Cell free fluorogenic HDAC assay; format: biochemical; conditions: IC50 and two-fold IC50 concentrations; control set to 100%
HDAC1, sequence (Q13547 whole entry): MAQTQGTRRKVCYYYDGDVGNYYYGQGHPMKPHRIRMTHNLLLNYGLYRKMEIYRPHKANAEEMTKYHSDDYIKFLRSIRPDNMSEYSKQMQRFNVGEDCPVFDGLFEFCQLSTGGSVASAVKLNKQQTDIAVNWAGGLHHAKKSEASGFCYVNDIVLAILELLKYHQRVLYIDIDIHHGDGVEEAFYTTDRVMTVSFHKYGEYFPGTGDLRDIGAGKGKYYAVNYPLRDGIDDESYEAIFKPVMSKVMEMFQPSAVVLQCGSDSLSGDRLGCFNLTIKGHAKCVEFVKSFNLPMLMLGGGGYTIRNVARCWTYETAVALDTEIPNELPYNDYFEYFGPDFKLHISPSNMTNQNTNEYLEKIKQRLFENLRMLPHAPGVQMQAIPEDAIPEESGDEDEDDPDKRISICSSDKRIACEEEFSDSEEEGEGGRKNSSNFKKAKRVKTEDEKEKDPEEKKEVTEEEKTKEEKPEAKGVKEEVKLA

Structure (SMILES)	therapeutic concentration [1]	Protein expression levels of GLUT2 [2]	glycolytic activity (glucose consumption, lactate production) (HepG2 cells)	phosphorylation of p53 [3]	effect on activity of HDAC1 (HDAC1)
CNC(=O)c1cc(Oc2ccc(NC(=O)Nc3ccc(Cl)c(C(F)(F)F)c3)cc2)ccn1 [sorafenib]	~ 8 µM				
O=C(CCCCCCC(=O)Nc1ccccc1)NO [vorinostat]		markedly reduced the expression of GLUT2	no such reduction in glycolytic activity could be observed	no increase in p53 phosphorylation	potent inhibitory effects
